Laboratory results reported in ChEMBL document CHEMBL1128502, “Aziridine analogs of [[trans-(epoxysuccinyl)-L-leucyl]amino]-4-guanidinobutane (E-64) as inhibitors of cysteine proteases” (J Med Chem, 1995).

Legend:
[1] = target: T1, Papain (Carica papaya) (UniProt P00784); experiment: Second order rate constant for the inactivation of papain at pH 6.5 was reported
T1 sequence (whole entry): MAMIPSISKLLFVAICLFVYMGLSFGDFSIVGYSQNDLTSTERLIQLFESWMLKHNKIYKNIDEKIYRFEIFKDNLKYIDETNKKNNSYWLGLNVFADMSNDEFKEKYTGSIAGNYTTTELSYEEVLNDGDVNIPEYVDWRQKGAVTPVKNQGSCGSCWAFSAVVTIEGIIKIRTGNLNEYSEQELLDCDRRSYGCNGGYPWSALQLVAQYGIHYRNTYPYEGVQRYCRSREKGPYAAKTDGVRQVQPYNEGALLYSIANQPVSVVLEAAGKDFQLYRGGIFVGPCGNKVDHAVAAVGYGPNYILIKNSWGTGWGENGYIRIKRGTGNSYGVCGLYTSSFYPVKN
In short: (§1)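 Inactivation of cysteine protease was followed at 25 °C in 50 mM buffer with 0.2 M NaCl, 5 mM EDTA, 1 mM DTT and 10% acetonitrile. Buffers were citrate for pH 3.0–5.7, phosphate for pH 5.7–7.9 and borate for pH 7.9–9.0. The second-order constant kinac/Ki was obtained by the Tian and Tsou method.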

[2] = target: Procathepsin L (Homo sapiens) (UniProt P07711); experiment: Second order rate constant for the inactivation of cathepsin L at pH 5.5 was reported; in short: as §1
Chain of Procathepsin L (Homo sapiens) (P07711 114-333 limits assumed): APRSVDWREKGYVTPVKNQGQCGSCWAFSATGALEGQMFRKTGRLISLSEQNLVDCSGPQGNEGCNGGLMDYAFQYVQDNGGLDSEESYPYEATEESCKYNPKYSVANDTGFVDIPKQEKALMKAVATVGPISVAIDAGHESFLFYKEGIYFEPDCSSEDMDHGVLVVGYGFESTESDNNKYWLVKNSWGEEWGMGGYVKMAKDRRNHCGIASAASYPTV

[3] = target: Cathepsin B (Rattus norvegicus) (UniProt P00787); experiment: Second order rate constant for the inactivation of cathepsin B at pH 6.0 was reported; No time dependent inhibition observed; in short: as §1
Chain of Cathepsin B (Rattus norvegicus) (P00787 80-333 limits assumed): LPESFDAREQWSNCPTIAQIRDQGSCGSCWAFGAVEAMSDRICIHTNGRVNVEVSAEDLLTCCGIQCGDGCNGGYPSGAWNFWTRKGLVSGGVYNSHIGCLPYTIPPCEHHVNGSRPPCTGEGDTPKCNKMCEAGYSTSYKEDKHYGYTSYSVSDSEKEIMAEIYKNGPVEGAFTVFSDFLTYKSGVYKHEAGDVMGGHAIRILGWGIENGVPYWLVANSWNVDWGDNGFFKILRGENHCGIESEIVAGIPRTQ

[4] = target: Cathepsin B (Rattus norvegicus) (UniProt P00787); experiment: Second order rate constant for the inactivation of cathepsin B at pH 6.0 was reported
[5] = target: Procathepsin L (Homo sapiens) (UniProt P07711); experiment: Second order rate constant for the inactivation of cathepsin L at pH 6.5 was reported; in short: as §1
[6] = target: T1, Papain (Carica papaya); experiment: Second order rate constant for the inactivation of papain at pH 6.5 was reported; No time dependent inhibition observed; in short: as §1

| SMILES | K inact/Ki [1] [M⁻¹ s⁻¹] | K inact/Ki [2] [M⁻¹ s⁻¹] | K inact/Ki [3] | K inact/Ki [4] [M⁻¹ s⁻¹] | K inact/Ki [5] [M⁻¹ s⁻¹] | K inact/Ki [6] |
| --- | --- | --- | --- | --- | --- | --- |
| CC(C)CNC(=O)[C@@H]1N[C@@H]1C(=O)N[C@@H](CC(C)C)C(=O)N1CCC[C@H]1C(=O)O | 1.8 | 6.7 | No inhibition | – | – | – |
| CC(C)CNC(=O)[C@@H]1N[C@H]1C(=O)N[C@@H](CC(C)C)C(=O)N1CCC[C@H]1C(=O)O | – | – | – | 13 | 50 | No inhibition |
| CC(C)CNC(=O)[C@H]1N[C@H]1C(=O)O | 9.4 | – | – | – | – | – |
